Laboratory results from ChEMBL document CHEMBL3872233, “Topical Treatment of Leishmania tropica Infection Using (-)-α-Bisabolol Ointment in a Hamster Model: Effectiveness and Safety Assessment” (J Nat Prod, 2016).
Active and inactive are the calls of the source. The rule behind the calls is not given here.

What was measured:
[1] = test system: Leishmania tropica; test: (§1) Antileishmanial activity against Leishmania tropica MHOM/MA/1988/LEM1314 promastigotes infected in Syrian hamster assessed as reduction in parasite load in foodpad skin at 200 mg administered once daily through oral gavage for 3 weeks starting at week 7 post infection measured 1 week post last dose by qPCR analysis relative to control; type: functional; set-up: scale not given: the % may be the effect or the level left
How it was run: (§2)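 Hamsters were infected in the footpad and treated daily for 21 days from week 7 post-infection, n = 10/group, and sacrificed 1 week after the last dose. Footpad skin, liver and spleen DNA was assayed by L. tropica-specific TaqMan qPCR (chromosome 29 target), in triplicate with 50 ng DNA per 25 μL reaction. Load was interpolated from Ct on a calibration curve of promastigote DNA, relative to base-ointment controls.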

[2] = test system: Syrian golden hamster; test: Toxicity in Syrian hamster assessed as redness at 500 mg/kg, po or 5 % administered tropically on footpad for 28 days; type: organism-based, Mesocricetus auratus; conditions: in vivo, 672 h
[3] = test system: Syrian golden hamster; test: Toxicity in Syrian hamster assessed as mean serum AST levels at 5 % administered tropically on footpad for 28 days (reference value: 83.4 +/- 4.2 U/L); type: organism-based, Mesocricetus auratus; conditions: in vivo, topical_or_ocular, 672 h
[4] = test system: Syrian golden hamster; test: Toxicity in Syrian hamster infected with Leishmania tropica MHOM/MA/1988/LEM1314 promastigotes assessed as mean serum AST levels at 1 % administered tropically on footpad for 3 weeks starting at week 7 post infection measured 1 week post last dose (reference value: 77.1 +/- 0.9 U/L); type: organism-based, Mesocricetus auratus; conditions: in vivo, topical_or_ocular, 168 h
[5] = test system: Syrian golden hamster; test: Toxicity in Syrian hamster infected with Leishmania tropica MHOM/MA/1988/LEM1314 promastigotes assessed as mean serum AST levels at 5 % administered tropically on footpad for 3 weeks starting at week 7 post infection measured 1 week post last dose (reference value: 77.1 +/- 0.9 U/L); type: organism-based, Mesocricetus auratus; conditions: in vivo, topical_or_ocular, 168 h
[6] = test system: Syrian golden hamster; test: Toxicity in Syrian hamster assessed as mean serum ALT levels at 5 % administered tropically on footpad for 28 days (reference value: 82.2 +/- 4.8 U/L); type: organism-based, Mesocricetus auratus; conditions: in vivo, topical_or_ocular, 672 h
[7] = test system: Syrian golden hamster; test: Toxicity in Syrian hamster infected with Leishmania tropica MHOM/MA/1988/LEM1314 promastigotes assessed as mean serum ALT levels at 1 % administered tropically on footpad for 3 weeks starting at week 7 post infection measured 1 week post last dose (reference value: 81.6 +/- 4.9 U/L); type: organism-based, Mesocricetus auratus; conditions: in vivo, topical_or_ocular, 168 h
[8] = test system: Syrian golden hamster; test: Toxicity in Syrian hamster infected with Leishmania tropica MHOM/MA/1988/LEM1314 promastigotes assessed as mean serum ALT levels at 2.5 % administered tropically on footpad for 3 weeks starting at week 7 post infection measured 1 week post last dose (reference value: 81.6 +/- 4.9 U/L); type: organism-based, Mesocricetus auratus; conditions: in vivo, topical_or_ocular, 168 h
[9] = test system: Syrian golden hamster; test: Toxicity in Syrian hamster assessed as mean serum creatinine levels at 5 % administered tropically on footpad for 28 days (reference value: 0.21 +/- 0.2 mg/dl); type: organism-based, Mesocricetus auratus; conditions: in vivo, topical_or_ocular, 672 h
[10] = test system: Syrian golden hamster; test: Toxicity in Syrian hamster assessed as mean serum creatinine levels at 500 mg/kg administered through oral gavage for 28 days (reference value: 0.21 +/- 0.2 mg/dl); type: organism-based, Mesocricetus auratus; conditions: in vivo, 672 h
[11] = test system: Syrian golden hamster; test: Toxicity in Syrian hamster infected with Leishmania tropica MHOM/MA/1988/LEM1314 promastigotes assessed as mean serum creatinine levels at 1 % administered tropically on footpad for 3 weeks starting at week 7 post infection measured 1 week post last dose (reference value: 0.19 mg/dl); type: organism-based, Mesocricetus auratus; conditions: in vivo, topical_or_ocular, 168 h
[12] = test system: Syrian golden hamster; test: Toxicity in Syrian hamster assessed as mean serum ALP levels at 5 % administered tropically on footpad for 28 days (reference value: 14.4 +/- 2 U/L); type: organism-based, Mesocricetus auratus; conditions: in vivo, topical_or_ocular, 672 h
[13] = test system: Syrian golden hamster; test: Toxicity in Syrian hamster infected with Leishmania tropica MHOM/MA/1988/LEM1314 promastigotes assessed as mean serum ALP levels at 1 % administered tropically on footpad for 3 weeks starting at week 7 post infection measured 1 week post last dose (reference value: 14.4 +/- 0.9 U/L); type: organism-based, Mesocricetus auratus; conditions: in vivo, topical_or_ocular, 168 h
How it was run: (§3)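 Infected hamsters were treated daily for 21 days from week 7 post-infection (ointment 1–5%, 200 mg/kg gavage, or intralesional meglumine antimoniate 2 mg SbV/kg). Clinical signs and body weight were monitored during treatment and a 7-day follow-up. After sacrifice, liver and spleen were weighed and serum ALP, ALT, creatinine, urea and AST were measured with kits, compared with untreated infected animals.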

[14] = test system: Syrian golden hamster; test: Toxicity in Syrian hamster assessed as urea levels at 5 % administered tropically on footpad for 28 days (reference value: 33.2 +/- 2.8 mg/dl); type: organism-based, Mesocricetus auratus; conditions: in vivo, topical_or_ocular, 672 h
[15] = test system: Syrian golden hamster; test: Toxicity in Syrian hamster assessed as urea levels at 500 mg/kg administered through oral gavage for 28 days (reference value: 33.2 +/- 2.8 mg/dl); type: organism-based, Mesocricetus auratus; conditions: in vivo, 672 h
[16] = test system: Syrian golden hamster; test: Toxicity in Syrian hamster infected with Leishmania tropica MHOM/MA/1988/LEM1314 promastigotes assessed as spleen weight at 200 mg/kg administered through oral gavage for 3 weeks starting at week 7 post infection measured 1 week post last dose (reference value: 178.8 +/- 1.2 mg); type: organism-based, Mesocricetus auratus; conditions: in vivo, 168 h
[17] = test system: Syrian golden hamster; test: Toxicity in Syrian hamster infected with Leishmania tropica MHOM/MA/1988/LEM1314 promastigotes assessed as spleen weight at 2.5 % administered tropically on footpad for 3 weeks starting at week 7 post infection measured 1 week post last dose (reference value: 178.8 +/- 1.2 mg); type: organism-based, Mesocricetus auratus; conditions: in vivo, topical_or_ocular, 168 h
[18] = test system: Syrian golden hamster; test: Toxicity in Syrian hamster infected with Leishmania tropica MHOM/MA/1988/LEM1314 promastigotes assessed as liver weight at 5 % administered tropically on footpad for 3 weeks starting at week 7 post infection measured 1 week post last dose (reference value: 3.3 +/- 0.2 g); type: organism-based, Mesocricetus auratus; conditions: in vivo, topical_or_ocular, 168 h; how it was run: as §3
[19] = test system: Syrian golden hamster; test: Toxicity in Syrian hamster assessed as change in body weight at 500 mg/kg, po or 5 % administered tropically on footpad for 28 days; type: organism-based, Mesocricetus auratus; conditions: in vivo, 672 h
[20] = test system: Syrian golden hamster; test: Toxicity in Syrian hamster infected with Leishmania tropica MHOM/MA/1988/LEM1314 promastigotes assessed as pain at 200 mg/kg administered through oral gavage for 3 weeks starting at week 7 post infection measured during compound dosing or measured 1 week post last dose; type: organism-based, Mesocricetus auratus; conditions: in vivo, 168 h
How it was run: (§4)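 Infected hamsters (footpad, 3 × 10^7 promastigotes) were gavaged daily for 21 days from week 7 post-infection at 200 mg/kg in olive oil, n=10.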

[21] = test system: Syrian golden hamster; test: Toxicity in Syrian hamster infected with Leishmania tropica MHOM/MA/1988/LEM1314 promastigotes assessed as redness at 200 mg/kg administered through oral gavage for 3 weeks starting at week 7 post infection measured during compound dosing or measured 1 week post last dose; type: organism-based, Mesocricetus auratus; conditions: in vivo, 168 h; how it was run: as §4
[22] = test system: Syrian golden hamster; test: Toxicity in Syrian hamster infected with Leishmania tropica MHOM/MA/1988/LEM1314 promastigotes assessed as change in body weight at 200 mg/kg administered through oral gavage for 3 weeks starting at week 7 post infection measured during compound dosing or measured 1 week post last dose; type: organism-based, Mesocricetus auratus; conditions: in vivo, 168 h; how it was run: as §3
[23] = test system: Leishmania tropica; test: as §1, with “liver” for “foodpad skin”; type: functional, tissue-based; how it was run: as §2
[24] = test system: Leishmania tropica; test: as §1, with “liver” for “foodpad skin”, “1 %” for “200 mg”, “tropically on footpad” for “through oral gavage”; type: functional, tissue-based; how it was run: as §2
[25] = test system: Leishmania tropica; test: as §1, with “liver” for “foodpad skin”, “2 mg/kg” for “200 mg”, “administered intralesionally” for “administered”, “on footpad” for “through oral gavage”; type: functional, organism-based; how it was run: as §2
[26] = test system: Leishmania tropica; test: as §1, with “spleen” for “foodpad skin”; type: functional; how it was run: as §2

In the case of `CC(C)=CCC[C@](C)(O)[C@@H]1CC=C(C)CC1` [LEVOMENOL], the Activity [1] is reported as 74%, the Activity [2] is reported as “Non-Toxic” and the Activity [3] is reported as 83.4 U/L. It also gave an Activity [4] of 82.2 U/L, an Activity [5] of 73 U/L and an Activity [6] of 82.5 U/L. It also gave an Activity [7] of 81.9 U/L, an Activity [8] of 81.3 U/L and an Activity [9] of 0.19 mg/dL. It also gave an Activity [10] of 0.19 mg/dL, an Activity [11] of 0.22 mg/dL and an Activity [12] of 14.1 U/L. For the same compound, the Activity [13] was 13 U/L, the Activity [14] was 33.9 mg/dL and the Activity [15] was 33.7 mg/dL. For the same compound, the Activity [16] was 177.3 mg, the Activity [17] was 178.4 mg and the Activity [18] was 3.2 g. For the same compound, the Activity [19] was “Non-Toxic”, the Activity [20] was “Non-Toxic” and the Activity [21] was “Non-Toxic”. The Activity [22] was “Non-Toxic”, the Activity [23] was “Active” and the Activity [24] was “Active”. The Activity [25] was “Active” and the Activity [26] was “Active”.
